Measured values from ChEMBL document CHEMBL3739286, “Betulinic acid derived hydroxamates and betulin derived carbamates are interesting scaffolds for the synthesis of novel cytotoxic compounds” (Eur J Med Chem, 2015).

Tests used:
[1] = Cytotoxicity against mouse NIH/3T3 cells after 96 hrs by SRB assay; type: cell-based, NIH3T3
Outline: (§1)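 Photometric sulforhodamine B read-out of antiproliferative effect after 96 h of continuous treatment; EC₅₀ values in µM, averaged from three independent experiments each run in triplicate; the assay cut-off is EC₅₀ > 30 µM. Human tumour lines are tested alongside nonmalignant mouse NIH 3T3 fibroblasts.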

[2] = system: A549; assay: Cytotoxicity against human A549 cells after 96 hrs by SRB assay; type: functional, cell-based; outline: as §1
[3] = system: A2780; assay: Cytotoxicity against human A2780 cells after 96 hrs by SRB assay; type: functional, cell-based; outline: as §1
[4] = system: MCF7; assay: Cytotoxicity against human MCF7 cells after 96 hrs by SRB assay; type: functional, cell-based; outline: as §1
[5] = Cytotoxicity against human 518A2 cells after 96 hrs by SRB assay; type: functional, cell-based; outline: as §1
[6] = system: HeLa; assay: Cytotoxicity against human HeLa cells after 96 hrs by SRB assay; type: functional, cell-based; outline: as §1
[7] = system: HT-29; assay: Cytotoxicity against human HT-29 cells after 96 hrs by SRB assay; type: functional, cell-based; details: HT-29, 96 h; outline: as §1
[8] = Mus musculus, NIH3T3, 96 h, read-out: EC50
[9] = Homo sapiens, A549, 96 h, read-out: EC50
[10] = Homo sapiens, A2780, 96 h, read-out: EC50
[11] = Homo sapiens, MCF7, 96 h, read-out: EC50
[12] = Homo sapiens, 518A2, 96 h, read-out: EC50

SMILES | EC50 [1, 8] [µM] | EC50 [2, 9] [µM] | EC50 [3, 10] [µM] | EC50 [4, 11] [µM] | EC50 [5, 12] [µM] | EC50 [6] [µM] | EC50 [7] [µM] | EC50 ([1]; nih3t3) | EC50 ([2]; a549) | EC50 ([3]; a2780) | EC50 ([4]; mcf7) | EC50 ([5]; 518a2)
C=C(C)[C@@H]1CC[C@]2(CO)CC[C@]3(C)[C@H](CC[C@@H]4[C@@]5(C)CC[C@H](OC(C)=O)C(C)(C)[C@@H]5CC[C@]43C)[C@@H]12 | > 30 | 14 | 11 | 11.2 | 15.2 |  |  |  |  |  |  | 
C=C(C)[C@@H]1CC[C@]2(C(=O)O)CC[C@]3(C)[C@H](CC[C@@H]4[C@@]5(C)CC[C@H](OC(C)=O)C(C)(C)[C@@H]5CC[C@]43C)[C@@H]12 | > 30 | 6.2 | 18.3 | 11 | 4.5 |  |  |  |  |  |  | 
C=C(C)[C@@H]1CC[C@]2(C(=O)NCc3ccccc3)CC[C@]3(C)[C@H](CC[C@@H]4[C@@]5(C)CC[C@H](O)C(C)(C)[C@@H]5CC[C@]43C)[C@@H]12 | 11.1 | > 30 | 11.8 | 18 | > 30 | > 30 |  |  |  |  |  | 
C=C(C)[C@@H]1CC[C@]2(C(=O)NO)CC[C@]3(C)[C@H](CC[C@@H]4[C@@]5(C)CC[C@H](OC(C)=O)C(C)(C)[C@@H]5CC[C@]43C)[C@@H]12 | 1.1 | 1.3 | 1.3 | 1.4 | 1.6 |  |  |  |  |  |  | 
C=C(C)[C@@H]1CC[C@]2(COC(=O)NCCCCCC)CC[C@]3(C)[C@H](CC[C@@H]4[C@@]5(C)CC[C@H](O)C(C)(C)[C@@H]5CC[C@]43C)[C@@H]12 | > 30 | 12.7 | 7.7 | > 30 | 5.5 | 7.4 | > 30 |  |  |  |  | 
C=C(C)[C@@H]1CC[C@]2(C(=O)NO)CC[C@]3(C)[C@H](CC[C@@H]4[C@@]5(C)CC[C@H](O)C(C)(C)[C@@H]5CC[C@]43C)[C@@H]12 | 2 | 5.3 | 3.7 | 3.9 | 2.4 |  |  |  |  |  |  | 
C=C(C)[C@@H]1CC[C@]2(COC(=O)NCCCC)CC[C@]3(C)[C@H](CC[C@@H]4[C@@]5(C)CC[C@H](O)C(C)(C)[C@@H]5CC[C@]43C)[C@@H]12 | 5.7 | 8.6 | 7 | 12.5 | 8 | 10.1 | 7.5 |  |  |  |  | 
C=C(C)[C@@H]1CC[C@]2(C(=O)N(C)OC)CC[C@]3(C)[C@H](CC[C@@H]4[C@@]5(C)CCC(=O)C(C)(C)[C@@H]5CC[C@]43C)[C@@H]12 | 26.7 | 14.5 | 20.7 | 18.7 | > 30 |  |  |  |  |  |  | 
C=C(C)[C@@H]1CC[C@]2(C(=O)N(C)OC)CC[C@]3(C)[C@H](CC[C@@H]4[C@@]5(C)CC[C@H](OC(C)=O)C(C)(C)[C@@H]5CC[C@]43C)[C@@H]12 | 17.4 | 20.1 | 19.3 | 16.4 | 17.5 |  |  |  |  |  |  | 
C=CCONC(=O)[C@]12CC[C@@H](C(=C)C)[C@@H]1[C@H]1CC[C@@H]3[C@@]4(C)CC[C@H](O)C(C)(C)[C@@H]4CC[C@@]3(C)[C@]1(C)CC2 | 6.1 | 4.1 | 7.3 | 8.6 | 6.7 |  |  |  |  |  |  | 
C=CCONC(=O)[C@]12CC[C@@H](C(=C)C)[C@@H]1[C@H]1CC[C@@H]3[C@@]4(C)CCC(=O)C(C)(C)[C@@H]4CC[C@@]3(C)[C@]1(C)CC2 | 19.7 | 25 | 19.7 | 18.4 | 22.4 |  |  |  |  |  |  | 
C=C(C)[C@@H]1CC[C@]2(C(=O)N(C)O)CC[C@]3(C)[C@H](CC[C@@H]4[C@@]5(C)CCC(=O)C(C)(C)[C@@H]5CC[C@]43C)[C@@H]12 | 5 | 6 | 3 | 10.2 | 6.3 |  |  |  |  |  |  | 
C=C(C)[C@@H]1CC[C@]2(C(=O)N(C)OC)CC[C@]3(C)[C@H](CC[C@@H]4[C@@]5(C)CC[C@H](O)C(C)(C)[C@@H]5CC[C@]43C)[C@@H]12 | 7.7 | 19 | 7.6 | 10.2 | 7.3 |  |  |  |  |  |  | 
C=CCONC(=O)[C@]12CC[C@@H](C(=C)C)[C@@H]1[C@H]1CC[C@@H]3[C@@]4(C)CC[C@H](OC(C)=O)C(C)(C)[C@@H]4CC[C@@]3(C)[C@]1(C)CC2 | > 30 | 6.6 | 5.9 | 12.2 | 7.6 |  |  |  |  |  |  | 
C=C(C)[C@@H]1CC[C@]2(C(=O)N(C)O)CC[C@]3(C)[C@H](CC[C@@H]4[C@@]5(C)CC[C@H](O)C(C)(C)[C@@H]5CC[C@]43C)[C@@H]12 |  |  |  |  |  |  |  | ND(Insoluble) | ND(Insoluble) | ND(Insoluble) | ND(Insoluble) | ND(Insoluble)
C=C(C)[C@@H]1CC[C@]2(C(=O)NOC)CC[C@]3(C)[C@H](CC[C@@H]4[C@@]5(C)CC[C@H](OC(C)=O)C(C)(C)[C@@H]5CC[C@]43C)[C@@H]12 | 9.5 | 11.7 | 8.9 | 13.5 | 8 |  |  |  |  |  |  | 
C=C(C)[C@@H]1CC[C@]2(C(=O)N(C)O)CC[C@]3(C)[C@H](CC[C@@H]4[C@@]5(C)CC[C@H](OC(C)=O)C(C)(C)[C@@H]5CC[C@]43C)[C@@H]12 | 2.9 | 4.3 | 2 | 2.3 | 3.5 |  |  |  |  |  |  | 
C=C(C)[C@@H]1CC[C@]2(C(=O)NOC)CC[C@]3(C)[C@H](CC[C@@H]4[C@@]5(C)CC[C@H](O)C(C)(C)[C@@H]5CC[C@]43C)[C@@H]12 | 15.2 | 6.9 | 12.3 | 21.9 | 5.8 |  |  |  |  |  |  | 
C=C(C)[C@@H]1CC[C@]2(C(=O)NOC)CC[C@]3(C)[C@H](CC[C@@H]4[C@@]5(C)CCC(=O)C(C)(C)[C@@H]5CC[C@]43C)[C@@H]12 | 12.7 | 6.1 | 12 | 13.8 | 17.2 |  |  |  |  |  |  | 
C=C(C)[C@@H]1CC[C@]2(COC(C)=O)CC[C@]3(C)[C@H](CC[C@@H]4[C@@]5(C)CC[C@H](OC(C)=O)C(C)(C)[C@@H]5CC[C@]43C)[C@@H]12 [BETULIN DIACETATE] | > 30 | > 30 | > 30 | > 30 | > 30 |  |  |  |  |  |  | 
C=C(C)[C@@H]1CC[C@]2(C(=O)O)CC[C@]3(C)[C@H](CC[C@@H]4[C@@]5(C)CC[C@H](O)C(C)(C)[C@@H]5CC[C@]43C)[C@@H]12 [BETULINIC ACID] | 16.1 | 17.1 | 8.8 | 10.2 | 9.4 |  |  |  |  |  |  | 
C=C(C)[C@@H]1CC[C@]2(CO)CC[C@]3(C)[C@H](CC[C@@H]4[C@@]5(C)CC[C@H](O)C(C)(C)[C@@H]5CC[C@]43C)[C@@H]12 [BETULIN] | > 30 | > 30 | > 30 | > 30 | > 30 |  |  |  |  |  |  | 
C=C(C)[C@@H]1CC[C@]2(C(=O)O)CC[C@]3(C)[C@H](CC[C@@H]4[C@@]5(C)CCC(=O)C(C)(C)[C@@H]5CC[C@]43C)[C@@H]12 [BETUNOLIC ACID] | 13.1 | 25.9 | 20.4 | 25.9 | 29 |  |  |  |  |  |  | 
